Tests used:
[1] = Antiviral activity against HSV-1 was determined using BSC-1 cells by an enzyme-linked immunosorbent assay (ELISA); format: functional, cell-based; details: Cercopithecidae
CEM-SS [2] = assay: Visual cytotoxicity was scored on CEM-SS cells; format: functional, cell-based; details: Homo sapiens
HFF [3] = assay: Visual cytotoxicity was scored on uninfected HFF cells; format: functional, cell-based; details: Homo sapiens
HFF [4] = assay: Antiviral activity against HCMV was determined by plaque reduction assay using HFF cells; format: functional, cell-based; details: Homo sapiens
[5] = (§1) Cytotoxicity measured as Inhibition of KB cell growth was assessed.; format: functional, cell-based; details: Homo sapiens
CEM-SS [6] = assay: Intracellular phosphorylation (10 uM) in uninfected CEM-SS cells was studied; format: functional, cell-based; details: Homo sapiens
Procedure, shortened: (§2)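 Uninfected cells grown in suspension with compound at the stated extracellular concentration for 5 or 24 h. Cells pelleted and washed in cold Puck's saline with glucose. Nucleotides extracted with 0.6 N TCA on ice, neutralized with freon/0.5 M triethylamine, then separated by reverse-phase C18 HPLC (formic acid pH 2.5 to 50% methanol gradient), UV 254/290 nm; peaks identified by electrospray MS in a separate run. TCN-P quantified against standards and converted to μM using 1.9 pL/cell.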

[7] = Antiviral activity was evaluated by RT (reverse transcriptase) activity in cells acutely infected with HIV-1
Homo sapiens = species: Homo sapiens; assay: Intracellular phosphorylation (100 uM) in uninfected AA2 cells was studied, after 5 hrs of Incubation.; format: functional, cell-based; procedure, shortened: as §2
CEM-SS [8] = assay: Intracellular phosphorylation (10 uM) in uninfected CEM-SS cells was studied after 24 hrs of Incubation.; format: functional, cell-based; details: Homo sapiens; procedure, shortened: as §2
CEM-SS [9] = assay: Intracellular phosphorylation (100 uM) studied, after 5 hrs of Incubation.; format: functional, cell-based; details: Homo sapiens; procedure, shortened: as §2
[10] = as §1; format: cell-based; details: Homo sapiens
Procedure, shortened: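 KB cells plated at 5000/well and incubated overnight at 37 °C. Compound added in triplicate at eight concentrations, then 48 h at 37 °C in CO₂ (two population doublings). Cells fixed with 95% ethanol, stained with 0.1% crystal violet, dye eluted with acidified ethanol and read at 570 nm. IC50 taken from linear regression of % inhibition vs log concentration.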

CEM-SS [11] = assay: Intracellular phosphorylation (100 uM) in uninfected CEM-SS cells was studied after 24 hrs of Incubation.; format: functional, cell-based; details: Homo sapiens; procedure, shortened: as §2

Compound	IC50 [1] [µM]	IC50 (CEM-SS [2]) [µM]	IC50 (HFF [3]) [µM]	IC50 (HFF [4]) [µM]	IC50 [5] [µM]	Concentration (CEM-SS [6]) [µM]	IC50 [7] [µM]	Concentration (Homo sapiens) [µM]	Concentration (CEM-SS [8]) [µM]	Concentration (CEM-SS [9]) [µM]	IC50 [10] [µM]	Concentration (CEM-SS [11]) [µM]
CC(C)C(=O)NC1=NN(C)c2ncnc3c2c1cn3C1O[C@H](CO)[C@@H](O)[C@H]1O (some centres undefined)	> 100	> 100	> 100	> 100	> 100	–	–	–	–	–	–	–
CCCCCCCCC(=O)NC1=NN(C)c2ncnc3c2c1cn3C1O[C@H](CO)[C@@H](O)[C@H]1O (some centres undefined)	> 100	32	21	12	65	243	–	–	–	–	–	–
CN1N=C(N)c2cn([C@@H]3O[C@H](COP(=O)(O)O)[C@@H](O)[C@H]3O)c3ncnc1c23 [TRICIRIBINE PHOSPHATE]	20	> 1	–	–	10	–	0.04	–	–	–	–	–
CCCCCC(=O)NC1=NN(C)c2ncnc3c2c1cn3C1O[C@H](CO)[C@@H](O)[C@H]1O (some centres undefined)	> 100	45	100	8.8	40	–	–	–	–	–	–	–
CN1N=C(NC(=O)c2ccccc2)c2cn(C3O[C@H](CO)[C@@H](O)[C@H]3O)c3ncnc1c23 (some centres undefined)	> 100	> 100	> 100	> 100	> 100	–	–	–	–	–	–	–
CCCCCCC(=O)NC1=NN(C)c2ncnc3c2c1cn3C1O[C@H](CO)[C@@H](O)[C@H]1O (some centres undefined)	> 100	32	32	11	30	–	–	48	225	850	–	–
CCCC(=O)NC1=NN(C)c2ncnc3c2c1cn3C1O[C@H](CO)[C@@H](O)[C@H]1O (some centres undefined)	> 100	> 100	100	10	100	–	–	–	–	–	–	–
CC(=O)NC1=NN(C)c2ncnc3c2c1cn3C1O[C@H](CO)[C@@H](O)[C@H]1O (some centres undefined)	> 100	> 100	> 100	> 100	> 100	–	–	–	–	–	–	–
CN1N=C(NC(=O)C(C)(C)C)c2cn(C3O[C@H](CO)[C@@H](O)[C@H]3O)c3ncnc1c23 (some centres undefined)	> 100	> 100	> 100	> 100	> 100	–	–	–	–	–	–	–
CCCCCCCCCCCC(=O)NC1=NN(C)c2ncnc3c2c1cn3C1O[C@H](CO)[C@@H](O)[C@H]1O (some centres undefined)	45	32	21	12	75	–	–	–	–	–	–	–
CCC(=O)NC1=NN(C)c2ncnc3c2c1cn3C1O[C@H](CO)[C@@H](O)[C@H]1O (some centres undefined)	> 100	> 100	100	40	–	–	–	–	–	–	> 100	–
CCCCC(=O)NC1=NN(C)c2ncnc3c2c1cn3C1O[C@H](CO)[C@@H](O)[C@H]1O (some centres undefined)	> 100	32	> 100	0.45	30	–	–	–	–	–	–	710
CCCCCCCCCC(=O)NC1=NN(C)c2ncnc3c2c1cn3C1O[C@H](CO)[C@@H](O)[C@H]1O (some centres undefined)	> 100	32	21	12	40	–	–	–	–	–	–	–
CCCCCCCC(=O)NC1=NN(C)c2ncnc3c2c1cn3C1O[C@H](CO)[C@@H](O)[C@H]1O (some centres undefined)	> 100	32	21	12	40	–	–	–	–	–	–	–

Reference: ChEMBL document CHEMBL1133753, “6-N-Acyltriciribine analogues: structure-activity relationship between acyl carbon chain length and activity against HIV-1” (J Med Chem, 2000)
